Sampled rows, rich in hits. Any-hit rate of the full collection: about 2.2%.
Statin myotox sup: protects C2C12 myotubes from simvastatin toxicity; ATP luminescence, 48 h; scaled: DMSO 0, geranylgeraniol control 100; rescue of ATP level, % at 7.49 µM; 330,000 tested, 0.78% active; AID 602340;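 active means mean ATP rescue above about 67%, or every replicate alone reaching that limit, limit read from the data, passing the limit was not always enough; inconclusive means no clear call, values can overlap the other calls; inactive means mean under the limit and some replicate under it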;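 further: myotubes were challenged with 10 µM simvastatin during compound exposure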
E-selectin induc: E-selectin induction on HUVECs; AID 686992; HUVEC E-selectin immunofluorescence imaging; normalized: neutral wells 0, TNF-alpha wells 100; 260,000 tested, 0.37% active; activation, % at 7.58 µM;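 active means mean E-selectin-positive cell signal at least 10% of the positive control, reached in at least 60% of replicates, without over 20% cell loss; inconclusive means no rule given, readout overlaps actives, possibly toxicity-flagged; inactive means the rest, including those meeting only one limit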
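Material: HUVEC primary endothelial cells; Amount: 3,000 cells per well; Dosing: single concentration; Medium: EGM-2 growth medium on 0.1% gelatin-coated wells; Read-out basis: percent E-selectin-positive cells; Signal: immunofluorescence imaging; Control set: TNF-alpha, DMSO.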
DENV2 CPE: inhibitors of DENV2 cytopathic effect | DENV2-infected cells, cytopathic effect rescue, plate reader | CPE inhibition, % at 9.99 µM | 350,000 tested, 1.7% active; in the data active means CPE inhibition above about 20%, passing the limit was not always enough; inconclusive means no clear call, values can overlap the other calls; tested in BHK-21 cells;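 further: 0% = median of neutral control wells and 100% = median of positive control wells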
Numbers without * were called inactive; ? = inconclusive; . = no result shown.

SMILES	Statin myotox sup	E-selectin induc	DENV2 CPE
CO[C@@H]1CN(C)C(=O)c2cc(NC(=O)C3CCC3)ccc2OC[C@@H](C)N(Cc2cccnc2)C[C@@H]1C	1.0	0.1	-3.1
CC(=O)N1CC2(C1)[C@H](c1ccc(-c3ccc(C#N)cc3)cc1)[C@H](CO)N2C(C)=O	.	-0.2	-5.6
CCCC(=O)Nc1ccc(-c2cn3cccnc3n2)cc1	.	-0.1	3.3
C[C@@H]1CCCCO[C@@H](CN(C)C(=O)Cc2ccccc2)[C@@H](C)CN([C@@H](C)CO)C(=O)c2cc(NC(=O)NC3CCCCC3)ccc2O1	.	0.9	-13.9
CO[C@@H]1CN(C)C(=O)c2ccc(NC(C)=O)cc2OC[C@H](C)N(Cc2ccc(F)cc2)C[C@@H]1C	-4.2	0.1	?
Cc1ccc(S(=O)(=O)N2C[C@@H](O)COC[C@H]3O[C@@H](CC(=O)NCc4ccc(Cl)c(Cl)c4)CC[C@@H]32)cc1	4.5	0.3	?
COc1ccc(S(=O)(=O)N(Cc2cccs2)C2CCCC2)cc1	106.0*	.	.
Cc1cccc(C)c1-n1nnnc1-c1nc2ccccc2[nH]c1=O	.	49.2*	9.6
Cc1cc(C(=O)Nc2cccc3c2O[C@@H](CN(C)C(=O)Nc2ccc4c(c2)OCO4)[C@@H](C)CN([C@@H](C)CO)C3=O)n(C)n1	36.4	-2.1	-8.2
O=C(c1ccccc1CCc1ccccc1)N1CCOCC1	114.0*	.	.
COc1cccc(NC(=O)N2CC3(C2)[C@@H](c2ccccc2)[C@@H](CO)N3C(=O)C2CC2)c1	.	0.2	14.1
COc1cccc(C(=O)Nc2ccc3c(c2)C(=O)N(C)C[C@@H](OC)[C@@H](C)CN(CCc2ccccc2)[C@@H](C)CO3)c1	22.4	0.9	5.5
COC(=O)[C@H]1[C@H](CO)[C@H]2Cn3c(ccc(C4=CCCCC4)c3=O)[C@H]2N1CC1CCCCC1	?	-0.3	?
C[C@H]1CN([C@@H](C)CO)C(=O)c2cc(NC(=O)C3CCCCC3)ccc2O[C@@H]1CN(C)Cc1ccc(Oc2ccccc2)cc1	.	-0.1	.
Cc1noc(C)c1NC(=O)N(C)C[C@@H]1Oc2ccc(NC(=O)NC(C)C)cc2C(=O)N([C@@H](C)CO)C[C@H]1C	-25.6	0.1	44.8*
Cc1ccc(-c2csc(NCCn3c(C)nc4cc(C(F)(F)F)ccc43)n2)cc1	-2.9	.	45.0*
CC(NC(=O)/C(C#N)=C/c1ccco1)c1ccccc1 (configuration not stated)	-6.9	-0.1	?
C[C@H](NC(=O)C[C@H]1C[C@H]2c3cc(NC(=O)NC4CCCC4)ccc3O[C@H]2[C@H](CO)O1)c1ccccc1	4.2	0.2	27.9*
O=C(COC(=O)CCc1c[nH]c2ccccc12)NCc1ccccc1	.	.	-11.0
COC(=O)C1=C(C)NC(=O)/C1=C\c1cccs1	1.4	.	.
CCOc1ccccc1Nc1ncnc2ccccc12	85.9*	.	.
CC(C)C(=O)Nc1ccc2c(c1)nc(CCN1CCCCC1)n2C	-3.7	.	1.9
CO[C@H]1CN(C)C(=O)c2cc(NC(=O)c3ccccc3)ccc2OC[C@@H](C)N(C(C)=O)C[C@@H]1C	0.2	.	-3.1
CC(Sc1nnnn1-c1ccc(O)cc1)C(=O)NC1CCCCC1C (configuration not stated)	14.2	2.5	34.3*
COc1ccc(CNC(=O)C[C@@H]2C=C[C@H](NC(=O)c3ccc4c(c3)OCO4)[C@H](CO)O2)cc1	10.6	-0.4	6.6
SMILES	Statin myotox sup	E-selectin induc	DENV2 CPE
Cc1ccc(NS(=O)(=O)c2ccc(NC(=O)C3CC3)cc2)cc1C	-8.4	.	1.3
COC(=O)c1ccc(CSc2nc3c(cnn3-c3ccc(C)c(C)c3)c(=O)[nH]2)o1	131.9*	.	.
CC(C)C#Cc1ccc([C@H]2[C@H]3CN(C(=O)c4ccc5c(c4)OCO5)CC(=O)N3[C@H]2CO)cc1	.	0.2	?
C[C@H]1CN([C@@H](C)CO)C(=O)c2cc(NC(=O)C3CC3)ccc2O[C@H]1CN(C)Cc1ccc(C(=O)O)cc1	2.6	1.5	-1.8
CCCSc1nc2c(cnn2-c2ccc(C)c(C)c2)c(=O)[nH]1	-16.6	1.4	5.4
C[C@@H]1CCCCO[C@@H](CN(C)C)[C@@H](C)CN([C@H](C)CO)C(=O)c2cc(NS(=O)(=O)c3cn(C)cn3)ccc2O1	.	0.0	2.8
COCC(=O)N1[C@H](C#N)[C@@H](c2ccccc2-c2cccc(F)c2)[C@@H]1CO	.	-0.1	-4.1
